GSTO1 counter – inhibitors of recombinant GSTO1, primary screen, counter-screen for RBBP9 inhibitor project, biochemical, fluorescence polarization; Glutathione S-transferase omega-1 (Homo sapiens), P78417; activity-based probe fluorescence polarization; inhibition, % at 5.96 µM; 1.1% of 300,000 active;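 active = inhibition above the campaign mean inhibition plus 3 SD, cut at about 35% in these data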;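 also: 0% = GSTO1-1 with DMSO and 100% = wells lacking GSTO1-1 enzyme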
TCR CD3 inh – inhibitors of human TCR-CD3 interaction, primary screen, biochemical, fluorescence, TAMRA-labeled TCR probe | AID 651800, 2012 | 0.37% of 360,000 active | inhibition, % at 9.4 µM;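 also: recombinant mutant TCR 2C K166C tagged with TAMRA read by polarization; 0% = receptor in buffer alone and 100% = receptor with positive control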
TDP2 inh – human TDP2 enzyme inhibitors, primary screen, biochemical, epi absorbance, recombinant enzyme; T5PNP hydrolysis, p-nitrophenol absorbance 415 nm; inhibition, % at 12.8 µM; 0.34% of 370,000 active; Tyrosyl-DNA phosphodiesterase 2 (Homo sapiens), O95551;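 active = inhibition above the mean of all tested compounds plus 3 SD, set per campaign, cut at about 25% in these data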;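 also: 0% = DMSO with enzyme and 100% = buffer with substrate but no TDP2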
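Assay system: Recombinant human TDP2 | Quantity: 120 nM TDP2 per well | Incubation: 2 h at 37 °C | Signal: Epi absorbance | Evaluation: Percent inhibition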
Apaf-1 inh – inhibitors of human Apaf-1 apoptosome, primary screen, biochemical, DEVD-Rh110 fluorescence, uHTS. 0.71% of 330,000 active. reconstituted apoptosome caspase-3 activity. Apoptotic protease-activating factor 1 (Homo sapiens), O14727. inhibition, % at 20 µM. AID 489030, 2010; active = inhibition of at least 40% at 20 µM;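 also: plate controls were DMSO wells for no effect and DEVD-CHO caspase inhibitor wells for full effect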
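Material: reconstituted apoptosome with Apaf-1, cytochrome c, caspase-9, procaspase-3, dATP / Buffer or medium: pH 7.5 Hepes buffer with CHAPS, BSA, DTT / Also added: cytochrome c with DEVD-Rh110 / Schedule: compound with Apaf-1, dATP, procaspase-3 30 min, then 50 min reaction, room temperature / Technique: rhodamine 110 fluorescence at Ex 480/Em 540 nm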
PAD4 inh – human PAD4 inhibitors, primary screen, biochemical, fluorescence polarization, 1536-well format | recombinant PAD4, RCA probe fluorescence polarization | 0.41% of 330,000 active | inhibition, % at 6.36 µM;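 active = percent inhibition above a cutoff equal to the mean of all tested compounds plus 3 SD, cut at about 15% in these data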;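 also: 0% = PAD4 with RCA probe and DMSO and 100% = probe without PAD4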
SIAE inh – human SIAE inhibitors, primary screen, biochemical, fluorescence polarization, FP-Rh probe, 1536-well HTS; Sialate O-acetylesterase (Homo sapiens), Q9HAT2; SIAE FP-Rh probe binding; inhibition, % at 9.66 µM; 0.69% of 370,000 active; AID 1053197, 2014;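 active = inhibition above a cutoff: mean of compounds within the control limits plus 3 SD of those, cut at about 17% in these data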;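 also: 0% = plate median of compound wells and 100% = probe without SIAE protein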
Target sequence (Q9HAT2 whole entry, looked up): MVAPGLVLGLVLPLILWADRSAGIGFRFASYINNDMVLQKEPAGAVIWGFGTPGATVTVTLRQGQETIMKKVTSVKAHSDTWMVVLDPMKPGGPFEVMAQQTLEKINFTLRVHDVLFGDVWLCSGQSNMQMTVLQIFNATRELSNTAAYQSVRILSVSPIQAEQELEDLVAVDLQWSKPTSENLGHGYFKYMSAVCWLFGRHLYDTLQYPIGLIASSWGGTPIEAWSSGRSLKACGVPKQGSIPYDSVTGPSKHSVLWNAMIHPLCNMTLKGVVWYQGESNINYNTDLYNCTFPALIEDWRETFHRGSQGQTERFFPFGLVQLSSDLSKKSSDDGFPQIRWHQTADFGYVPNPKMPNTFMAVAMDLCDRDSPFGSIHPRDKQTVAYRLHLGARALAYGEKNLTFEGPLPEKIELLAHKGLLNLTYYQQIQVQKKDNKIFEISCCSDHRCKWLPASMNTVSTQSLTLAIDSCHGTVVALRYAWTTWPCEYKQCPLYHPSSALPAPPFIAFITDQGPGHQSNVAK
GSTO1 inh conf – GSTO1 inhibitor hit confirmation, counter-screen for RBBP9 inhibitor project, biochemical, fluorescence polarization, triplicate; shares compounds with GSTO1 counter; 54% of 2,400 active; recombinant GSTO1, probe fluorescence polarization; AID 2176, 2009; inhibition, % at 5.96 µM;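 active = inhibition above the primary screen's cutoff, its mean inhibition plus 3 SD, cut at about 35% in these data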;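 also: loss of polarization as inhibitors block binding of rhodamine sulfonate ester activity probe; 0% = GSTO1 with DMSO and 100% = wells lacking GSTO1 enzyme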
PAD4 confirm – human PAD4 inhibitors, confirmation, biochemical, fluorescence polarization; shares compounds with PAD4 inh; recombinant PAD4, RCA probe fluorescence polarization; inhibition, % at 6.36 µM; 28% of 1,200 active; AID 488796, 2010;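 active = mean inhibition across replicates above the hit cutoff set by the earlier primary screen, cut at about 15% in these data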;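 also: inhibitors block active-site labeling by the probe so polarization falls; 0% = PAD4 with probe and DMSO and 100% = probe without PAD4 enzyme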
Apaf-1 inh conf – Apaf-1 inhibitors, single-dose retest, confirmation, biochemical, fluorescence, DEVD-Rh110, 20 µM; inhibition, % at 20 µM; 25% of 1,800 active; AID 504614, 2011; reconstituted apoptosome, caspase-3 DEVD-Rh110 fluorescence; shares compounds with Apaf-1 inh;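 active = mean inhibition of at least 40% at 20 µM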;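 also: plate controls were DMSO wells for no effect and DEVD-CHO caspase inhibitor control wells for full effect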
Rh110 quench – Rh110 fluorescence interference by putative Apaf-1 inhibitors, confirmation, artefact control for Apaf-1 inhibitor project, biochemical, 20 µM; shares compounds with Apaf-1 inh; quenched caspase reaction; activation (fluorescence interference), % at 20 µM; 1,800 tested, under 10 active; AID 504615, 2011;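 active = signal rise of 40% or more at 20 µM, treated as a fluorescence artifact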
BSA probe FL – compounds interfering with TAMRA-BSA probe, counter-screen for TCR-CD3 interaction inhibitor project, biochemical, fluorescence, TAMRA-labeled BSA; shares compounds with TCR CD3 inh; TAMRA-labeled BSA probe fluorescence counterscreen; inhibition, % at 9.4 µM; 10% of 1,200 active; in the data active = inhibition above about 23%;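 also: 0% = buffer low control and 100% = reference high control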
TCR-CD3 inh conf – TCR-CD3 interaction inhibitors, retest, confirmation, biochemical, fluorescence, TAMRA-labeled TCR probe | 48% of 1,200 active | shares compounds with TCR CD3 inh | AID 652036, 2013 | TAMRA-labeled TCR probe fluorescence binding assay | inhibition, % at 9.4 µM
TDP2 confirm – human TDP2 enzyme inhibitors, retest, confirmation, biochemical, epi absorbance, recombinant enzyme; AID 743263, 2014; shares compounds with TDP2 inh; 22% of 1,100 active; absorbance read-out; inhibition, % at 12.8 µM; in the data active = inhibition above about 25%;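 also: 0% = vehicle with enzyme and 100% = no enzyme buffer only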
SIAE confirm – human SIAE inhibitors, retest, confirmation, biochemical, fluorescence polarization, FP-Rh probe, triplicate; shares compounds with SIAE inh; SIAE FP-Rh activity-based probe; inhibition, % at 9.66 µM; 13% of 2,300 active;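 active = mean inhibition of the replicates above the hit cutoff set in the primary screen, cut at about 17% in these data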;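 also: 0% = SIAE with DMSO and probe and 100% = probe without SIAE; inhibitors lower polarization as more probe stays unbound to SIAE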
An asterisk follows results filed as active. Compounds with a hit are over-represented: about 2.4% of the library has one in this group of screens. Rule as the data show it, unless noted: active = inhibition above about 19%; inactive = the rest.

For Cn1c(=O)c(NCCc2ccccc2)c2c3c(cccc31)C(=O)c1ccccc1-2 the results were GSTO1 counter 156*, TCR CD3 inh active, TDP2 inh -1, Apaf-1 inh 5, PAD4 inh 151*, SIAE inh 170*, GSTO1 inh conf 118*, BSA probe FL active, TCR-CD3 inh conf active and SIAE confirm 160*.
For O=C(O)CCCNc1cc(N2CCN(C(=O)c3ccco3)CC2)c2noc3c2c1C(=O)c1ccccc1-3 the results were GSTO1 counter 53*, TCR CD3 inh 79*, TDP2 inh 30*, Apaf-1 inh 60*, PAD4 inh -7, SIAE inh 62*, GSTO1 inh conf 30, Apaf-1 inh conf 28, Rh110 quench 1, TDP2 confirm 27* and SIAE confirm 33*.
COC(=O)c1c([N+](=O)[O-])c(OC)c(OC)c(OC)c1[N+](=O)[O-] was read as GSTO1 counter 39*, TCR CD3 inh 6, TDP2 inh -2, Apaf-1 inh -7, PAD4 inh -7, SIAE inh 19*, GSTO1 inh conf 54* and SIAE confirm 7.
For O=[N+]([O-])c1cc(Br)c(O)c(C=Nc2ccc(N3CCOCC3)cc2)c1 the results were GSTO1 counter 72*, TCR CD3 inh 49*, TDP2 inh 21, Apaf-1 inh 68*, PAD4 inh 54*, SIAE inh 29*, GSTO1 inh conf -14, PAD4 confirm -1, Apaf-1 inh conf 15, Rh110 quench 2 and SIAE confirm -2.
Cn1c(=O)c(NCCO)c2c3c(cccc31)C(=O)c1ccccc1-2 was read as GSTO1 counter 82*, TCR CD3 inh 71*, TDP2 inh 11, Apaf-1 inh -25, PAD4 inh 134*, SIAE inh 58*, GSTO1 inh conf 76*, BSA probe FL 117*, TCR-CD3 inh conf 80* and SIAE confirm 117*.
Screening COCCNc1nc2cc(-c3ccc(F)cc3)sc2c(=O)n1C returned TCR CD3 inh -10, TDP2 inh 3 and SIAE inh -7.
CCN(C(=S)Nc1cccnc1)c1ccccc1 was read as GSTO1 counter -7, TCR CD3 inh -2, TDP2 inh -14, Apaf-1 inh 2, PAD4 inh 1 and SIAE inh -7.
For COc1ccc(OC)c(/C=C/C(=O)OCC(=O)c2c(N)n(C)c(=O)n(C)c2=O)c1 the results were GSTO1 counter -16, TCR CD3 inh 1, TDP2 inh 10, Apaf-1 inh -5, PAD4 inh -5 and SIAE inh -5.
`Nc1ccc(C(=O)N/N=C/c2cn(Cc3ccc(F)cc3)c3ccccc23)cc1` gave TCR CD3 inh 5, TDP2 inh -6, Apaf-1 inh 4 and SIAE inh 16.
CCCCn1nnnc1C(CCc1ccccc1)N1CCN(C/C=C/c2ccccc2)CC1 (stereo not drawn) was read as TCR CD3 inh 0, TDP2 inh -13 and SIAE inh 3.
Screening O=Nc1c(O)c2ccccc2c2ccccc12 returned GSTO1 counter 78*, TCR CD3 inh 0, TDP2 inh 7, PAD4 inh -2, SIAE inh 30*, GSTO1 inh conf 81* and SIAE confirm 24*.
`Cn1c(=O)cc2c3c(c(N4CCCCC4)ccc31)C(=O)c1ccccc1-2` gave GSTO1 counter 39*, TCR CD3 inh 58*, TDP2 inh 17, Apaf-1 inh 7, PAD4 inh 70*, SIAE inh 53*, GSTO1 inh conf 24, PAD4 confirm 37*, BSA probe FL 93*, TCR-CD3 inh conf 55* and SIAE confirm 24*.
COc1ccc(N2CCCC2)c(NC(=O)COc2ccccc2)c1 was read as GSTO1 counter 2, TCR CD3 inh 7, TDP2 inh -3, Apaf-1 inh 15, PAD4 inh 1 and SIAE inh -3.
For CN1C(=O)N(C)c2cccc3cccc1c23 the results were GSTO1 counter 5, TCR CD3 inh 3, TDP2 inh -3, Apaf-1 inh 6, PAD4 inh -2 and SIAE inh -4.
